Measurements taken from ChEMBL document CHEMBL1122607, “Heterocyclic analogues of chlorcyclizine with potent hypolipidemic activity” (J Med Chem, 1984).
“And” between values parts separate entries of the source, which are not always exact repeats. Identical values can stand only once.

Tests used:
Rattus norvegicus [1] = assay: Hypolipidemic activity was measured as reduction in rat serum triglyceride after oral administration in male Wistar rats at 200 mg / (kg day); type: functional
Procedure, shortened: (§1)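 Cholesterol-fed rats given the test compound orally by gavage on the last 3 days, with controls receiving vehicle (0.5% tragacanth mucilage). After overnight starvation, rats were killed under CO2 3 h after the last dose and bled by cardiac puncture. Serum cholesterol and triglyceride were measured by autoanalyzer and expressed as percentage reduction from control levels, with Student's t test.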

Rattus norvegicus [2] = assay: Hypolipidemic activity was measured as reduction in rat serum cholesterol after oral administration in male Wistar rats at 200 mg / (kg day); type: functional; procedure, shortened: as §1
Rattus norvegicus [3] = assay: Hypolipidemic activity was measured as reduction in rat serum triglyceride after oral administration in male Wistar rats at 10 mg / (kg day); type: functional; procedure, shortened: as §1
Rattus norvegicus [4] = assay: Hypolipidemic activity was measured as reduction in rat serum triglyceride after oral administration in male Wistar rats at 3 mg / (kg day); type: functional; procedure, shortened: as §1
Rattus norvegicus [5] = assay: Hypolipidemic activity was measured as reduction in rat serum cholesterol after oral administration in male Wistar rats at 30 mg / (kg day); type: functional; procedure, shortened: as §1
[6] = The therapeutic safety margin (TSM) is the ratio of the minimum lethal dose (mg/kg)to the MED; type: ADME, organism-based; settings: in vivo
Procedure, shortened: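 Young male Wistar rats, eight per group, on cholesterol/cholic acid-supplemented or normal diet; graded oral gavage doses daily for 14 days; vehicle controls (0.5% tragacanth mucilage). Mortalities recorded to give the minimum lethal daily dose. After overnight fasting, serum cholesterol assayed by autoanalyzer. MED is the dose giving a significant (t test) 30% cholesterol fall, from the log dose/response curve. TSM = minimum lethal dose/MED.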

Rattus norvegicus [7] = assay: Hypolipidemic activity was measured as reduction in rat serum triglyceride after oral administration in male Wistar rats at 30 mg / (kg day); type: functional; procedure, shortened: as §1
Rattus norvegicus [8] = assay: Hypolipidemic activity was measured as reduction in rat serum cholesterol after oral administration in male Wistar rats at 10 mg / (kg day); type: functional; procedure, shortened: as §1
Rattus norvegicus [9] = assay: Hypolipidemic activity was measured as reduction in rat serum cholesterol after oral administration in male Wistar rats at 3 mg / (kg day); type: functional; procedure, shortened: as §1
Rattus norvegicus [10] = assay: Hypolipidemic activity was measured as reduction in rat serum triglyceride after oral administration in male Wistar rats at 100 mg / (kg day); type: functional; procedure, shortened: as §1
Rattus norvegicus [11] = assay: Minimum effective dose (MED) is the dose (mg/kg)that cause significant reduction in serum cholesterol of 30% compared to concurrent controls.; type: functional; set-up: unit: mg/kg
Procedure, shortened: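 MED was calculated from the log dose/response curve as the dose giving a statistically significant 30% fall in serum cholesterol versus concurrent controls. Measured in the 3-day oral cholesterol-fed rat screen, or in a 2-week test: groups of eight young male Wistar rats on cholesterol/cholic acid-supplemented or normal diet, dosed orally by gavage daily for 14 days, vehicle 0.5% tragacanth mucilage.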

Rattus norvegicus [12] = assay: Hypolipidemic activity was measured as reduction in rat serum cholesterol after oral administration in male Wistar rats at 100 mg/(kg day); type: functional; procedure, shortened: as §1
Rattus norvegicus [13] = assay: Hypolipidemic activity was measured as reduction in rat serum triglyceride after oral administration in male Wistar rats at 1 mg / (kg day); type: functional; procedure, shortened: as §1
Rattus norvegicus [14] = assay: Hypolipidemic activity was measured as reduction in rat serum cholesterol after oral administration in male Wistar rats at 1 mg / (kg day); type: functional; procedure, shortened: as §1
Rattus norvegicus [15] = assay: Hypolipidemic activity was measured as reduction in rat serum cholesterol after oral administration in male Wistar rats at 50 mg / (kg day); type: functional; procedure, shortened: as §1
Rattus norvegicus [16] = assay: Hypolipidemic activity was measured as reduction in rat serum triglyceride after oral administration in male Wistar rats at 50 mg / (kg day); type: functional; procedure, shortened: as §1

Row | Compound | Reduction (Rattus norvegicus [1]) | Reduction (Rattus norvegicus [2]) | Reduction (Rattus norvegicus [3]) | Reduction (Rattus norvegicus [4]) | Reduction (Rattus norvegicus [5]) | therapeutic safety margin (minimum lethal dose / MED) [6] | Reduction (Rattus norvegicus [7]) | Reduction (Rattus norvegicus [8]) | Reduction (Rattus norvegicus [9]) | Reduction (Rattus norvegicus [10]) | MED (Rattus norvegicus [11]) | Reduction (Rattus norvegicus [12]) | Reduction (Rattus norvegicus [13]) | Reduction (Rattus norvegicus [14]) | Reduction (Rattus norvegicus [15]) | Reduction (Rattus norvegicus [16])
1 | COc1cccc(C(c2cc(C)ns2)N2CCN(C)CC2)c1 (stereo not drawn) | 2% | 3% |  |  |  |  |  |  |  |  |  |  |  |  |  | 
2 | Cc1cnsc1C(c1ccc(C(C)C)cc1)N1CCN(CCCO)CC1 (stereo not drawn) |  |  | 48% | 17% | 75% | 20 | 55% | 63% | 19% | 78% | 5 | 80% |  |  |  | 
3 | Cc1ccccc1C(c1c(C)noc1C)N1CCN(C)CC1 (stereo not drawn) | 84% | 88% |  |  | 28% |  | 21% |  |  | 75% |  | 80% |  |  |  | 
4 | COc1ccc(C(c2cc(C)ns2)N2CCN(C)CC2)cc1OC (stereo not drawn) | 4% | 7% |  |  |  |  |  |  |  |  |  |  |  |  |  | 
5 | CCCCCc1ccc(C(c2ccns2)N2CCN(C)CC2)cc1 (stereo not drawn) | 85% | 87% |  |  | 26% |  | 23% |  |  |  |  |  |  |  |  | 
6 | Cc1cnsc1C(c1ccc(C(C)C)cc1)N1CCN(C)CC1 (stereo not drawn) |  |  | 42% | 5% | 69% | 30 | 64% | 48% | 31% | 89% | 3 | 68% |  |  |  | 
7 | Cc1cc(C(c2ccccc2)N2CCN(Cc3ccccc3)CC2)sn1 (stereo not drawn) | 56% | 26% |  |  |  |  |  |  |  |  |  |  |  |  |  | 
8 | Cc1cnsc1C(c1ccc(C(C)C)cc1)N1CCNCC1 (stereo not drawn) |  |  | 48% | 2% | 87% | 10 | 76% | 70% | 44% | 81% | 2 | 86% | 15% | 16% |  | 
9 | Cc1noc(C)c1C(c1ccc(C(C)C)cc1)N1CCN(C)CC1 (stereo not drawn) |  |  | 35% |  | 80% | 100 | 69% | 67% | 41% and 30% | 66% | 2 | 87% | 31% | 8% |  | 
10 | Cc1cc(C(N)c2ccc(C(C)C)cc2)sn1 (stereo not drawn) | 9% | 34% |  |  |  |  |  |  |  |  |  |  |  |  |  | 
11 | CN1CCN(C(c2ccc(Cl)cc2)c2ccns2)CC1 (stereo not drawn) | 37% | 63% |  |  |  |  |  |  |  | 41% | 84 | 38% |  |  | 17% | 38%
12 | CN1CCN(C(c2ccccc2Cl)c2nccn2C)CC1 (stereo not drawn) | 64% | 53% |  |  |  |  |  |  |  |  |  |  |  |  |  | 
13 | COc1ccc(C(c2cc(C)ns2)N2CCN(C)CC2)cc1 (stereo not drawn) | 23% | 0% |  |  |  |  |  |  |  |  |  |  |  |  |  | 
14 | Cc1cc(C(c2ccccc2F)N2CCN(C)CC2)sn1 (stereo not drawn) | 57% | 25% |  |  |  |  |  |  |  |  |  |  |  |  |  | 
15 | CC(C)COc1ccccc1C(c1ccns1)N1CCN(C)CC1 (stereo not drawn) | 85% | 85% | 15% |  | 49% |  | 50% | 1% |  |  | 18 |  |  |  |  | 
16 | Cc1cnsc1C(c1ccc(C(C)C)cc1)N1CCN(CCO)CC1 (stereo not drawn) |  |  | 48% | 8% | 82% | 30 | 69% | 69% | 30% | 97% | 3 | 87% | 3% | 10% |  | 
